Measurements as given in ChEMBL document CHEMBL1152785, “Synthesis and biological evaluation of a series of novel inhibitor of Nek2/Hec1 analogues” (J Med Chem, 2009).
Calls of active or inactive are those of the source. The rule behind the calls is not given here.

Columns and labels:
MDA-MB-231 = assay: Cytotoxicity against human MDA-MB-231 cells after 4 days XTT assay; format: functional, cell-based; details: MDA-MB-231, 96 h
Outline: (§1)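 XTT assay with four-day drug treatment. Cells were plated one day before dosing and drug was added on day 2. XTT was read on day 5 after drug addition by absorbance at 595 nm. Absorbance was converted to percent survival against mock-treated cells to give dose-dependent cytotoxicity. Triplicate sets. HeLa, MDA-MB231 and MDA-MB468 were maintained in DMEM with 10% FBS.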

MDA-MB-468 = assay: Cytotoxicity against human MDA-MB-468 cells after 4 days by XTT assay; format: functional, cell-based; details: MDA-MB-468, 96 h; outline: as §1
HeLa [1] = assay: Anticancer activity against human HeLa cells assessed as reduction of Nek2 level at 25 uM by Western blot assay; format: functional, cell-based
HeLa [2] = assay: Cytotoxicity against human HeLa cells after 4 days by XTT assay; format: functional, cell-based; details: 96 h; outline: as §1
K562 = assay: Cytotoxicity against human K562 cells after 4 days by XTT assay; format: functional, cell-based; details: K562, 96 h
[3] = target: T1, Kinetochore protein NDC80 homolog (Homo sapiens) (UniProt O14777); assay: Inhibition of Hec1/Nek2 complex in human Hela cells assessed as mitotic abnormality with multipolar spindle configuration at 25 uM after 24 hrs by immuno-fluorescent staining; format: cell-based
T1 sequence (whole entry): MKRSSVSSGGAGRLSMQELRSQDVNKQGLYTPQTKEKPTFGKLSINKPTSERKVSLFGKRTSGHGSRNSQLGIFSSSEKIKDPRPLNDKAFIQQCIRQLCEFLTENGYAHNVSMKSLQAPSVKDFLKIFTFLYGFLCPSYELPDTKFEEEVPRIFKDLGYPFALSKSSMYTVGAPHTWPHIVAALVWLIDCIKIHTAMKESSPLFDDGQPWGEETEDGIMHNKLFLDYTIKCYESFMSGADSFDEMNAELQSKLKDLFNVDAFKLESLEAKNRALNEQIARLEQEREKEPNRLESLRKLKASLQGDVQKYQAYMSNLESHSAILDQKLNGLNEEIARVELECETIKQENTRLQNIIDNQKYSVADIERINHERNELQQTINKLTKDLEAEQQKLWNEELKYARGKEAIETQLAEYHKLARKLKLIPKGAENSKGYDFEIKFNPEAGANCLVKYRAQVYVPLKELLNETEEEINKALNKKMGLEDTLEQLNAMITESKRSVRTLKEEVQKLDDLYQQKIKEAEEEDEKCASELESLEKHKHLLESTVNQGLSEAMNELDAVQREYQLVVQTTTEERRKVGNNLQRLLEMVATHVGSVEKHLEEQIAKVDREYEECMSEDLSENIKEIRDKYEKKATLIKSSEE

HeLa [4] = assay: Anticancer activity against human HeLa cells assessed as reduction of Nek2 level at 25 uM after 8 to 11 hrs by Western blot assay; format: functional, cell-based

Cc1ccc(-c2csc(NC(=O)c3ccccc3)n2)c(C)c1
IC50 (MDA-MB-231): 8.6 µM
IC50 (MDA-MB-468): 10.5 µM
Activity (HeLa [1]): Active
IC50 (HeLa [2]): 8.8 µM
IC50 (K562): 11.7 µM
Activity [3]: Active
Activity (HeLa [4]): Active
